Values belong to the molecule of their own block, whether it stands above or below them.
Assays:
[1] = target: T1, human UGT1A1 (Homo sapiens, UniProt P22309); experiment: Inhibition of estradiol 3-O-glucuronidation in the UGT1A1 recombinant system; type: biochemical; conditions: for Inhibitory pattern against estradiol 3-O-glucuronidation: Recombinant UGT1A1, Dixon plot; for Inhibition of UGT1A1 activity: UGT1A1 recombinant system, 50 μM fatty acid
T1 sequence (P22309 26-533): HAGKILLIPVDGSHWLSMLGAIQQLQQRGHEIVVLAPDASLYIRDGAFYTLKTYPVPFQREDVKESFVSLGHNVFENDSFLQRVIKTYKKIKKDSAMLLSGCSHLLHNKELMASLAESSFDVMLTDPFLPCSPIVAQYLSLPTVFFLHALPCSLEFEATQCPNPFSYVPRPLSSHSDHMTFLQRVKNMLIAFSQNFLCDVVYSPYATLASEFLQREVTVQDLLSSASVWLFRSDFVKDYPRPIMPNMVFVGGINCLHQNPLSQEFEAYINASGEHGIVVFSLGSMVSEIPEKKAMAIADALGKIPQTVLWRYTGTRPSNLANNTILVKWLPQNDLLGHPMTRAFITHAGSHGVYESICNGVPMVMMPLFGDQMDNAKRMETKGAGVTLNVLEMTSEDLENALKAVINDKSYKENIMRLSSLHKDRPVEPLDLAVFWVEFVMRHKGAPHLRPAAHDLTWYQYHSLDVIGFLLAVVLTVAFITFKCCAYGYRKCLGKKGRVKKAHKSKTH
Summary of the method: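 Recombinant UGT1A1 Supersomes (0.25 mg/ml) were used in 50 mM Tris-HCl pH 7.4, 10 mM MgCl2, 25 μg/ml alamethicin and 2 mM UDPGA, with test fatty acid at 1–50 μM, 3-min preincubation, and 30 min at 37°C. For IC50, estradiol was 10 μM, runs were duplicate, and values came from linear regression. For Ki, estradiol was 5, 10 or 20 μM with Dixon plot. Product measured by HPLC-fluorescence against authentic standard.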

[2] = target: T2, UGT1A1 activity in human liver microsomes (Homo sapiens, UniProt P22309); experiment: Inhibition of estradiol 3-O-glucuronidation in human liver microsomes; type: biochemical; conditions: for Inhibitory pattern against estradiol 3-O-glucuronidation: Human liver microsomes, Dixon plot
T2 sequence (P22309 26-533): T1 sequence (P22309 26-533)
Summary of the method: (§1)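 Microsomes from human liver or small intestine (0.25 mg/ml) were incubated with 50 mM Tris-HCl pH 7.4, 10 mM MgCl2, 25 μg/ml alamethicin, 2 mM UDPGA, estradiol at 5, 10 or 20 μM, and test fatty acid at 1–50 μM. After 3-min preincubation at 37°C, UDPGA was added to start; 30 min at 37°C; cold methanol stop. Glucuronide measured by HPLC-fluorescence (ex 280/em 310 nm); Dixon plot gave inhibition type and Ki.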

[3] = system: UGT1A1 activity in human small intestine microsomes; experiment: Inhibition of estradiol 3-O-glucuronidation in human small intestine microsomes; type: biochemical; conditions: Human small intestine microsomes; Dixon plot
Summary of the method: as §1

[4] = system: UGT1A1; experiment: as above; type: biochemical; conditions: human, human small intestine microsomes; for activity at 30 min, 50 μM: pH 7.4, probe estradiol (10 μM; estradiol 3-O-glucuronide formation)
Summary of the method: as §1

[5] = system: hUGT1 mice; type: in vivo; conditions: neonatal hUGT1 mice; oral 10 mg/kg at 12 days after birth; 48 hours after treatment; control increase 2.3 ± 3.2 mg/dL
[6] = system: bilirubin clearance by UGT1A1; experiment: Estimated ratio of intrinsic clearance; conditions: Equation 4; DHA concentration in human breast milk around 60 μM
[7] = target: T1, human UGT1A1; conditions: read-out: Km value of bilirubin glucuronidation; cited from earlier work

Compound: C=CC1=C(C)/C(=C/c2[nH]c(Cc3[nH]c(/C=C4\NC(=O)C(C)=C4C=C)c(C)c3CCC(=O)O)c(CCC(=O)O)c2C)NC1=O [bilirubin]
Km [7]: ~2000 nM

Compound: CCCCCCCCCC(=O)O [decanoic acid]
IC50 [1]: > 50 µM

Compound: CCCCCCCCCCCC(=O)O [lauric acid]
Inhibition of UGT1A1 activity [1]: not inhibited at all

Compound: CCCCCCCCCCCCCCCCCCCCCCCC(=O)O [lignoceric acid]
Inhibition of UGT1A1 activity [1]: not inhibited at all

Compound: CCCCCCCCCCCCCC(=O)O [myristic acid]
IC50 [1]: > 50 µM
Inhibition of UGT1A1 activity [1]: not inhibited at all

Compound: CCCCCCCCCCCCCCCC(=O)O [palmitic acid]
IC50 [1]: > 50 µM
Inhibition of UGT1A1 activity [1]: not inhibited at all

Compound: CCCCCCCCCCCCCCCCCC(=O)O [stearic acid]
IC50 [1]: > 50 µM

More lines, main results first:

IC50 [1]: 22.7 µM
Compound: CCCCC/C=C\C/C=C\C/C=C\C/C=C\CCCC(=O)O [Arachidonic acid]

IC50 [1]: 11.6 µM
Ki [1]: 1.8 µM
Inhibitory pattern against estradiol 3-O-glucuronidation [1]: non-competitive
Ki [2]: 4.3 µM
Inhibitory pattern against estradiol 3-O-glucuronidation [2]: non-competitive
Ki at 30 min ([4]; pH 7.4): 5.2 µM
R value (ratio of intrinsic clearance in presence and absence of inhibitor) [6]: 0.08
Compound: CC/C=C\C/C=C\C/C=C\C/C=C\C/C=C\C/C=C\CCC(=O)O [DHA, docosahexaenoic acid]
Inhibitory pattern against estradiol 3-O-glucuronidation [3]: non-competitive
Increase of serum bilirubin levels from 12 days to 14 days after birth [5]: 6.6 mg/dL

IC50 [1]: 19.9 µM
Compound: CC/C=C\C/C=C\C/C=C\C/C=C\C/C=C\CCCC(=O)O [EPA, eicosapentaenoic acid]

IC50 [1]: 33.1 µM
Ki [1]: 22.1 µM
Inhibitory pattern against estradiol 3-O-glucuronidation [1]: non-competitively
Ki [2]: 24 µM
Inhibitory pattern against estradiol 3-O-glucuronidation [2]: non-competitively
activity at 30 min, 50 μM [4]: > 80%
Compound: CCCCC/C=C\C/C=C\CCCCCCCC(=O)O [Linoleic acid]

IC50 [1]: 31.6 µM
Ki [1]: 23.4 µM
Inhibitory pattern against estradiol 3-O-glucuronidation [1]: non-competitively
Ki [2]: 29.3 µM
Inhibitory pattern against estradiol 3-O-glucuronidation [2]: non-competitively
activity at 30 min, 50 μM [4]: > 80%
Compound: CCCCCCCC/C=C\CCCCCCCC(=O)O [Oleic acid]

IC50 [1]: 37.1 µM
Compound: CCCCCC/C=C\CCCCCCCC(=O)O [Palmitoleic acid]

IC50 [1]: > 50 µM
Inhibition of UGT1A1 activity [1]: not inhibited at all
Compound: CCCCCCCCCCCCCCCCCCCC(=O)O [arachidic acid]

IC50 [1]: > 50 µM
Inhibition of UGT1A1 activity [1]: not inhibited at all
Compound: CCCCCCCCCCCCCCCCCCCCCC(=O)O [behenic acid]

Reference: PMC3793218 (Scientific Reports, 2013)
